Screening data from PubChem.
PAD4 FP inh – blocks human protein arginine deiminase 4. 330,000 compounds, 0.41% hits. Q9UM07. recombinant PAD4, RCA probe fluorescence polarization. AID 485272. inhibition, % at 6.36 µM;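 active means percent inhibition above a cutoff equal to the mean of all tested compounds plus 3 SD, cut at about 15% in these data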
RBBP9 inh – human RBBP9 hydrolase inhibition. AID 1515. 220,000 compounds, 0.2% hits. O75884. recombinant RBBP9, FP-Rh probe fluorescence polarization. inhibition, % at 7.94 µM;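 active means inhibition above the campaign mean of all tested compounds plus 3 SD, cut at about 14% in these data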
Target sequence (O75884 whole entry, looked up): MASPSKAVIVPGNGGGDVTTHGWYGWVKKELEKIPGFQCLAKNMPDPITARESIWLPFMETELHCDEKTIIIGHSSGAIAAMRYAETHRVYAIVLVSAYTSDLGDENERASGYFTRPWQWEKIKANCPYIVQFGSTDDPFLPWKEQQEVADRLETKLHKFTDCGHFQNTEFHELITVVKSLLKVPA
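Test system: recombinant human RBBP9; Timing: 30 min then 45 min, 25 °C; Detection: fluorescence polarization; Control set: RBBP9 with DMSO as uninhibited control, no-protein wells as full inhibition; Compound dosing: one concentration, 7.94 µM nominal, 0.794% DMSO; Probe or stimulus: FP-Rh activity-based probe, 375 nM before mixing.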
GSTO1 counter – counter-screen for RBBP9 inhibitors: inhibitors of human GSTO1; P78417; inhibition, % at 5.96 µM; recombinant GSTO1, activity-based probe fluorescence polarization; 300,000 compounds, 1.1% hits; AID 1974;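 active means inhibition above the campaign mean inhibition plus 3 SD, cut at about 35% in these data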
Target sequence (P78417 whole entry, looked up): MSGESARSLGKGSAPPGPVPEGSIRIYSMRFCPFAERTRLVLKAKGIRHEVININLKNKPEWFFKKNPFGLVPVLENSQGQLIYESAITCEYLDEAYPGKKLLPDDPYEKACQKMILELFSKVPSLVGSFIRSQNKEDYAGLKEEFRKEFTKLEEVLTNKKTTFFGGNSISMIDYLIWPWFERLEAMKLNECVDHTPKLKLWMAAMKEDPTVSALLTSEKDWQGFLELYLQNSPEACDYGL
SIAE primary – inhibitors of human sialic acid acetylesterase SIAE; SIAE FP-Rh probe binding, fluorescence polarization; inhibition, % at 9.66 µM; 370,000 compounds, 0.69% hits; AID 1053197;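 active means inhibition above a cutoff: mean of compounds within the control limits plus 3 SD of those, cut at about 17% in these data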
PRMT1 inh – blocks human protein arginine methyltransferase 1. recombinant PRMT1, activity-based probe fluorescence polarization. inhibition, % at 2.79 µM. 370,000 compounds, 1.3% hits. AID 652257;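 active means inhibition above about 21% made by adding two undisclosed values, limit read from the data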
PRMT1 confirm – PRMT1 (human) inhibition, FP confirmation. shares compounds with PRMT1 inh. 3,300 compounds, 42% hits. inhibition, % at 2.79 µM. recombinant His-PRMT1, activity-based probe fluorescence polarization;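 active means mean inhibition across replicates above the hit cutoff derived for the earlier primary screen, cut at about 22% in these data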
Numbers stand for hits. Shown are actives, neighbours in structure and some others; about 2.7% of the full set was active somewhere.

For CC(=O)Nc1ccc(SC(C)C(=O)NC(N)=O)cc1 (stereo not drawn) the results were PAD4 FP inh inactive, RBBP9 inh inactive, GSTO1 counter inactive, SIAE primary inactive, PRMT1 inh 39 and PRMT1 confirm 31.
For c1ccc2c(c1)CC1(CCCCC1)n1nnnc1-2 the results were PAD4 FP inh inactive, RBBP9 inh inactive, GSTO1 counter inactive, SIAE primary inactive and PRMT1 inh inactive.
For CCO[C@H]1OC(C(=O)N2CCN(Cc3ccc4c(c3)OCO4)CC2)=C[C@@H](c2csc3ccccc23)[C@@H]1CCCO the results were PAD4 FP inh inactive, RBBP9 inh inactive, GSTO1 counter inactive, SIAE primary inactive, PRMT1 inh 96 and PRMT1 confirm inactive.
`CC(C)(C)C1CCSC2=NCCC[C@]2(c2ccccc2)C1` (stereo partly drawn) gave SIAE primary inactive and PRMT1 inh inactive.
COC(=O)c1oc2ccccc2c1NC(=O)c1ccccc1O was read as PAD4 FP inh inactive, RBBP9 inh inactive, GSTO1 counter inactive, SIAE primary inactive and PRMT1 inh inactive.
`COc1ccc(N2CCN(C(=O)c3cc(N4C(=O)C5C6CCC(C6)C5C4=O)ccc3Cl)CC2)cc1` (stereo not drawn) gave PAD4 FP inh inactive, RBBP9 inh inactive, GSTO1 counter inactive, SIAE primary inactive, PRMT1 inh 36.2 and PRMT1 confirm inactive.
For CC(C)Nc1nc(NCCN2CCNC2=O)c2sccc2n1 the results were SIAE primary inactive, PRMT1 inh 40 and PRMT1 confirm inactive.
COc1ccc(NC(=O)NCCc2c[nH]c3ccccc23)c(OC)c1 was read as SIAE primary inactive and PRMT1 inh inactive.
For CC(=O)Nc1ccc(C=NNc2ccc([N+](=O)[O-])cc2S(=O)(=O)Nc2ccccc2C(=O)O)cc1 the results were PAD4 FP inh inactive, SIAE primary inactive and PRMT1 inh inactive.
Nn1c(SCc2cn3cc(Cl)ccc3n2)nnc1-c1ccncc1 was read as PAD4 FP inh inactive, RBBP9 inh inactive, GSTO1 counter inactive, SIAE primary inactive, PRMT1 inh 25 and PRMT1 confirm 40.
COc1ccccc1NC(=O)CSc1nc2c(sc3ccccc32)c(=O)n1CCN(C)C was read as PAD4 FP inh inactive, RBBP9 inh inactive, GSTO1 counter inactive, SIAE primary inactive, PRMT1 inh 70 and PRMT1 confirm 72.
C=CCC(CC=C)(NC(=O)c1ccccc1)c1ccccc1 was read as PAD4 FP inh inactive, RBBP9 inh inactive, GSTO1 counter inactive, SIAE primary inactive and PRMT1 inh inactive.
Cc1cc(=O)oc2cc(NC(=O)c3cccc(S(=O)(=O)N(C)C)c3)ccc12 was read as PAD4 FP inh inactive, GSTO1 counter inactive, SIAE primary inactive and PRMT1 inh inactive.
C=CCn1cccc(/C=C/C(=O)c2ccc(C(C)(C)C)cc2)c1=S was read as PAD4 FP inh inactive, RBBP9 inh inactive, GSTO1 counter inactive, SIAE primary inactive, PRMT1 inh 27 and PRMT1 confirm inactive.
Screening O=C(CN1C(=O)NC2(CCCC2)C1=O)NCc1ccco1 returned PAD4 FP inh inactive, SIAE primary inactive and PRMT1 inh inactive.
For CCC(C)C(=O)Nc1cc(C(=O)OC)ccc1C(=O)OC (stereo not drawn) the results were PAD4 FP inh inactive, RBBP9 inh inactive and GSTO1 counter inactive.
Cc1ccc(S(=O)(=O)SCCCSS(=O)(=O)c2ccc(C)cc2)cc1 was read as SIAE primary inactive, PRMT1 inh 95.7 and PRMT1 confirm 91.5.
For Brc1ccc2nc(-c3ccco3)c(Cc3ccsc3)n2c1 the results were SIAE primary inactive, PRMT1 inh 36 and PRMT1 confirm 34.
Screening CC(=O)Oc1ccc2oc(=O)c3c(c2c1)CCCN3C(=O)CN1CCN(c2ncccn2)CC1 returned PAD4 FP inh inactive, RBBP9 inh inactive, GSTO1 counter inactive, SIAE primary inactive and PRMT1 inh inactive.
`O=C(O)Cc1sc(N/N=C\c2ccncc2)nc1-c1ccccc1` gave PAD4 FP inh inactive, RBBP9 inh inactive, GSTO1 counter inactive, SIAE primary inactive, PRMT1 inh 41 and PRMT1 confirm inactive.
For COC(=O)[C@@]1(C)[C@H]2C(=O)N(C)C(=O)[C@H]2[C@H]2CN=C(SCC(=O)c3ccccc3)N21 the results were PAD4 FP inh inactive, SIAE primary inactive, PRMT1 inh 76 and PRMT1 confirm 80.
Screening S=C(NCCCN1CCOCC1)NCCCN1CCOCC1 returned PAD4 FP inh inactive, RBBP9 inh inactive, GSTO1 counter inactive, SIAE primary inactive, PRMT1 inh 40 and PRMT1 confirm 58.
CCOC(=O)C1=C(CSc2nc3c(cc2C#N)CN(C)CC3)OC(N)=C(C#N)C1c1ccncc1 (stereo not drawn) was read as PAD4 FP inh inactive, RBBP9 inh inactive, GSTO1 counter inactive, SIAE primary inactive, PRMT1 inh 25 and PRMT1 confirm inactive.
`O=C1CSC(=NC(=O)c2ccccc2)N1` gave PAD4 FP inh inactive, RBBP9 inh inactive, GSTO1 counter inactive, SIAE primary inactive, PRMT1 inh 78 and PRMT1 confirm inactive.
`CC1=CC(=O)C(Sc2ccc(C)cc2)=CC1=O` gave SIAE primary inactive, PRMT1 inh 88 and PRMT1 confirm 95.
O=C1Nc2ccccc2C(=O)C1(Cl)Cc1ccccc1 (stereo not drawn) was read as PAD4 FP inh inactive, RBBP9 inh inactive, GSTO1 counter inactive, SIAE primary inactive, PRMT1 inh 93 and PRMT1 confirm 87.
For Cc1cc(C(=O)NC2CCC(C)CC2)c(C)o1 (stereo not drawn) the results were PAD4 FP inh inactive, GSTO1 counter inactive, SIAE primary inactive and PRMT1 inh inactive.
Screening Nc1ccc(N2CCCC2)c(S(=O)(=O)Nc2cccc(C(F)(F)F)c2)c1 returned PAD4 FP inh inactive, SIAE primary inactive, PRMT1 inh 47 and PRMT1 confirm inactive.
`CCOc1cccc(N)c1` gave PAD4 FP inh inactive.
Oc1ccc(C=Nc2ccc(N3CCOCC3)cc2)c(O)c1 was read as PAD4 FP inh inactive, RBBP9 inh inactive, GSTO1 counter inactive, SIAE primary inactive and PRMT1 inh inactive.
Screening Nc1ccc(O)cc1C(=O)OCC(=O)c1ccc(C2CCCCC2)cc1 returned PAD4 FP inh inactive, RBBP9 inh inactive, GSTO1 counter inactive, SIAE primary inactive, PRMT1 inh 29.3 and PRMT1 confirm inactive.
Screening Cc1ccc(C=Nn2c(-c3n[nH]c4c3CCC4)n[nH]c2=S)s1 returned SIAE primary inactive, PRMT1 inh 29 and PRMT1 confirm inactive.
`Brc1ccc(-c2cn3c(n2)SCC3)cc1` gave PAD4 FP inh inactive, RBBP9 inh inactive, GSTO1 counter inactive, SIAE primary inactive and PRMT1 inh inactive.
Screening N#CC1=C2SCN(Cc3ccco3)CN2C(=O)CC1c1ccc(Cl)cc1 (stereo not drawn) returned PAD4 FP inh inactive, RBBP9 inh inactive, GSTO1 counter inactive, SIAE primary inactive, PRMT1 inh 32 and PRMT1 confirm inactive.
